Compound activity: PubChem BioAssay, several laboratories
CSN inh – inhibitors of CSN-mediated cullin deneddylation, primary screen, biochemical, fluorescence polarization, uHTS. AID 651999, 2013. COP9 signalosome complex subunit 5 (Homo sapiens), Q92905. 360,000 tested, 0.38% active. inhibition, % at 12.5 µM. Purified CSN, SCF-Nedd8-OG deneddylation;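 active = pattern-corrected inhibition above about 35%, with an unprinted fluorescence ratio check between 0.5 and 1.5, limit read from the data, passing the limit was not always enough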;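 also: 0% = enzyme with substrate and 100% = substrate without enzyme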
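Material: purified human Csn5 enzyme expressed in HEK293T cells / Medium: Tris buffer pH 7.5, NaCl, DTT, Tween-20, trehalose, ovalbumin / Compound dosing: 12.5 µM single point / Schedule: 90 min incubation of compound, enzyme and substrate at room temperature / Signal: fluorescence polarization of the substrate / Control set: no-enzyme wells high, enzyme-with-substrate wells low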
Rpn11 inh – Rpn11 (PSMD14) deubiquitinase inhibitors, primary screen, biochemical, fluorescence polarization, uHTS. human 26S proteasome, Ub4-pepOG fluorescence polarization; 20S core pre-blocked with epoxomicin. 360,000 tested, 0.59% active. calls only at 20 µM. 26S proteasome non-ATPase regulatory subunit 14 (Homo sapiens), O00487;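 active = inhibition at 20 µM, scaled to each plate's controls, above about 33%, limit read from the data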
HNF4A DNA FP – change in binding of human HNF4A to DNA, primary screen, biochemical, fluorescence polarization, FITC-DNA | 360,000 tested, 0.3% active | activity change, % at 10 µM | Hepatocyte nuclear factor 4-alpha (Homo sapiens), P41235 | 1 h | AID 1224865, 2016; in the data active = activity change above about 30%, passing the limit was not always enough
Target sequence (P41235 whole entry, looked up): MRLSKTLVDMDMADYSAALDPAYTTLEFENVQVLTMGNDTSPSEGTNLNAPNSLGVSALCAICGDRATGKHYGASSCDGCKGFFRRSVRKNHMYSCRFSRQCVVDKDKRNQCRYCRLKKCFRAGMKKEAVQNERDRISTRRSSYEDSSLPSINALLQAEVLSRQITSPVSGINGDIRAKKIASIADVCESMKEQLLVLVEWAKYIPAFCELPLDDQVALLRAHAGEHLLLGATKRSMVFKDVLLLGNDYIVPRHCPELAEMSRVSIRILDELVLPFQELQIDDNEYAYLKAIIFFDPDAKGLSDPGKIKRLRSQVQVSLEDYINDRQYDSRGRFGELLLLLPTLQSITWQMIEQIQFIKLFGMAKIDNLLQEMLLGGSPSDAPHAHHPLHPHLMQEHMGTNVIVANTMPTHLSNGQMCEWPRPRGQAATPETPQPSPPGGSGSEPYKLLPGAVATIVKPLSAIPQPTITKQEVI
TPT1 inh – Candida albicans TPT1 enzyme inhibitors, primary screen, biochemical, fluorescence polarization; AID 1962, 2009; recombinant caTPT1, FP RNA substrate dephosphorylation; tRNA 2'-phosphotransferase TPT1 (Candida albicans SC5314); inhibition, % at 5 µM; 300,000 tested, 0.81% active;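 active = inhibition above the mean of all tested compounds plus 3 SD, set per screening campaign, cut at about 24% in these data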;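 also: plate controls were DMSO alone for no effect and ferristatin control at 100 nM for full effect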
TPT1 inh confirm – Candida albicans TPT1 inhibitors, confirmation, biochemical, fluorescence polarization, triplicate; shares compounds with TPT1 inh; recombinant caTPT1, RNase T1 coupled; inhibition, % at 5 µM; 2,400 tested, 74% active; AID 2149, 2009;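 active = inhibition above the primary screen limit, the mean inhibition of all tested compounds plus 3 SD, cut at about 25% in these data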
RNase T1 counter – RNase T1 inhibitors, counter-screen for TPT1 inhibitor project, biochemical, fluorescence polarization; AID 2153, 2009; 2,400 tested, 83% active; inhibition, % at 5 µM; shares compounds with TPT1 inh; RNase T1 cleavage, 1536-well;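 active = inhibition above the solvent-only control well mean plus 3 SD, limit set per screening run, cut at about 23% in these data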;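 also: plate controls were DMSO wells with enzyme for no effect and wells without RNase T1 for full effect; inhibitors block cleavage so intact labeled substrate keeps polarization high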
Target sequence (P00651 whole entry, looked up): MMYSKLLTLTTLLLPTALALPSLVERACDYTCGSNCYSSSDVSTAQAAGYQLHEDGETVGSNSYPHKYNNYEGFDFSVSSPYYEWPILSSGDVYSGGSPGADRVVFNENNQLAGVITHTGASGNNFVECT
* marks the source's active call; other numbers are inactive results; i = inactive; nt = no result given; + = active, no number. Shown are actives, neighbours in structure and some others; about 1.5% of the full set was active somewhere.

SMILES	CSN inh	Rpn11 inh	HNF4A DNA FP	TPT1 inh	TPT1 inh confirm	RNase T1 counter
Oc1nc(Nc2cccc(Cl)c2)sc1/C=C1\C=Nc2ccccc21	4	i	3	2	nt	nt
CCOC(=O)/C(=C/C=C1\Sc2cc(OCC)c(OCC)cc2N1CC)C(C)=O	-66	nt	-104	+	149*	142*
Cc1ccc2nc3sc(C(=O)N4CCCc5ccccc54)c(N)c3cc2c1	0	nt	39*	38*	56*	64*
CSC1=N/C(=C\c2ccc(F)cc2)C(=O)S1	-2	i	-1	-2	nt	nt
CNc1ccc(Br)cc(C(=O)/C=C/c2ccc(OC)cc2OC)c1=O	29	i	-7	54*	76*	84*
COc1cccc(-c2cn3nc(C)c(C)nc3n2)c1	3	i	8	45*	45*	55*
CN1CCc2c(sc(NC(=O)Cc3ccccc3)c2C(N)=O)C1	4	i	-1	1	nt	nt
COc1ccc(S(=O)(=O)Nc2ccc3c(c2)C(=O)N([C@@H](C)CO)C[C@H](C)[C@H](CN(C)CC2CC2)O3)cc1	-4	i	2	nt	nt	nt
Cc1ccn2nc(C(=O)OCC(=O)N(CC(C)C)C3CCS(=O)(=O)C3)nc2n1 (centres undefined)	-8	i	2	nt	nt	nt
Cc1cc(=O)n2nc(N3CCCC3C(=O)Nc3cccc(Cl)c3C)sc2n1 (centres undefined)	4	i	13	30*	92*	103*
CC[n+]1c(/C=C/C=C/N(C(C)=O)c2ccccc2)sc2ccccc21	-86	nt	-42	64*	68*	74*
COc1ccc(Cl)cc1-c1cc(C(=O)NCc2ccccc2)[nH]n1	-1	i	3	nt	nt	nt
C#CCOCCOCCOCCNc1nc(N2CCOCC2)nc(N2CCN(C(=O)CCCCCCCCCCNC(=O)[C@H]([C@@H](C)CC)n3cc(CCCCN=C(N)N)nn3)CC2)n1	0	i	2	-1	nt	nt
N#Cc1cc(C(=O)c2cc(F)ccc2O)cn(-c2nccs2)c1=O	-47	nt	36	55*	57*	67*
CN(C)S(=O)(=O)c1ccc(Cl)c(C(=O)OCC(=O)NC(=O)c2cccn2C)c1	-13	i	3	125*	10	12
CNC(=O)c1ccc(NC(=O)CCNC(=O)Nc2ccccc2)cc1	-2	i	0	nt	nt	nt
COC(=O)c1cc(C(=O)OCC(=O)c2ccc3c(c2)NC(=O)CO3)cc([N+](=O)[O-])c1	70*	i	6	nt	nt	nt
NNc1nc2c(-c3ccc(F)cc3)nnn2c2ccccc12	18	nt	25	29*	81*	91*
Cc1cc(O)c(C(C)C)cc1N=Cc1cc([N+](=O)[O-])ccc1O	0	i	3	-5	nt	nt
COc1ccc(/C=C(\C#N)c2nc3ccccc3[nH]2)cc1O	3	i	3	nt	nt	nt
O=C(Cn1ncc2c3ccccc3n(Cc3cccc(Cl)c3)c2c1=O)NCC1CCCO1 (centres undefined)	19	nt	24	29*	98*	94*
NC(=O)CC(NC(=O)Cc1cccc2ccccc12)c1ccc(NCc2ccccc2)c([N+](=O)[O-])c1 (centres undefined)	5	i	16	9	nt	nt
CN(CCC#N)c1ccc(/C=C(\C#N)c2ccccn2)cc1	-13	i	1	25*	-67	-52
O=[N+]([O-])c1ccc(OCn2cncn2)cc1	0	i	1	-1	nt	nt
Cc1ccc(NC(=O)Nc2nnc(-c3ccncc3)s2)cc1C	16	i	-12	0	nt	nt
SMILES	CSN inh	Rpn11 inh	HNF4A DNA FP	TPT1 inh	TPT1 inh confirm	RNase T1 counter
N#C/C(=C\c1ccccn1)c1nc2ccccc2s1	-66	i	-37	23	nt	nt
COc1ccc(-c2csc(N3CCN(C(=O)c4ccco4)CC3)n2)cc1	-7	i	3	-1	nt	nt
CCSC1=N/C(=C\C=C2/Oc3ccccc3N2CC)C(=O)S1	118	nt	187	138*	148*	143*
Cc1cccc(C)c1-n1c(C)cc(/C=N\Nc2ccc([N+](=O)[O-])cn2)c1C	24	nt	38	75*	67*	79*
CCCCn1c(N)c(N(CCOC)C(=O)CN2C(=O)NC3(CC(C)CC(C)(C)C3)C2=O)c(=O)[nH]c1=O (centres undefined)	-1	i	5	nt	nt	nt
CCCC1=[N+](CC(=O)c2ccccc2)CCn2cccc21	-8	i	-3	86*	8	14
Cn1cc(C(=O)N/N=C/c2c(O)ccc3ccccc23)ccc1=O	14	i	21	57*	70*	54*
CN1CCc2c(sc(/N=C/c3cccs3)c2C(N)=O)C1	-2	i	20	39*	43*	56*
Cc1nc(-c2ccccc2)sc1C(=O)NN	-4	i	4	3	nt	nt
CCN(CC)c1ccc(/C=N/Nc2nc3ccccc3[nH]2)c(O)c1	0	i	2	34*	17	21
CCCCOC(=O)Nc1nnc(CCc2ccccc2)s1	2	i	-3	0	nt	nt
Cc1ccc(OCCC(=O)OCC(=O)NCCc2ccc(Cl)cc2)cc1	-4	i	-2	1	nt	nt
Cc1ccc(C)c(SCC(=O)OC/C(O)=C(\C#N)c2nc3ccccc3[nH]2)c1	11	i	12	nt	nt	nt
C[C@@H]1CN([C@H](C)CO)C(=O)CCCn2nncc2CO[C@H]1CN(C)S(=O)(=O)c1ccc(F)cc1	0	i	-9	nt	nt	nt
COC(CNC(=O)C1CCCN1C(=O)OCc1ccccc1)OC (centres undefined)	-1	i	-7	43*	5	7
CCOC(=O)C1C(=O)NC(SC)=C(C#N)C1c1ccccc1F (centres undefined)	2	i	2	-5	nt	nt
CC(CNC(=O)CC[C@H]1O[C@@H](n2cnc3c(NC(=O)c4ccccc4)ncnc32)[C@H](O)[C@@H]1O)c1ccccc1 (some centres undefined)	-2	i	3	nt	nt	nt
CCN(C(=O)CSc1nnc(C2CC2)n1-c1ccccc1)C1CCS(=O)(=O)C1 (centres undefined)	-2	i	-5	nt	nt	nt
CCCc1cc(=O)n(-c2nc3ccccc3s2)[nH]1	6	i	-3	-6	nt	nt
NC(=O)c1ncn([C@@H]2O[C@H](CNCc3ccc(OCC(=O)Nc4nccs4)cc3)[C@@H](O)[C@H]2O)n1	3	i	-1	nt	nt	nt
C=CCN1C(=O)/C(=C/c2ccc(O)c(OC)c2)S/C1=N/c1nccs1	83*	nt	95*	68*	74*	77*
